# Hits are enriched below; roughly 3.7% of the tested compounds scored in any of these assays.
# KCNK9 block: inhibitors of human KCNK9 two-pore domain potassium channel; B-score at 10 µM; AID 488922; HEK293 KCNK9, FluxOR thallium flux fluorescence; active compounds read low; 310,000 compounds, 1.2% hits; Q9NPC2;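 active = ratio B-score over 3 SD below the library mean, with starting fluorescence within 5 SD of its mean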;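 also: negative B-score means less thallium flux so channel inhibition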
# KCNQ1 act: human KCNQ1 channel potentiation or activation. 310,000 compounds, 0.35% hits. AID 2648. B-score at 10 µM. CHO-K1 KCNQ1, thallium flux FluxOR fluorescence; active compounds read high;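 active = fluorescence ratio B-score, a plate-corrected score, at least three library SD, with initial intensity B-score within 5 SD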
# Target sequence (P51787 whole entry, looked up): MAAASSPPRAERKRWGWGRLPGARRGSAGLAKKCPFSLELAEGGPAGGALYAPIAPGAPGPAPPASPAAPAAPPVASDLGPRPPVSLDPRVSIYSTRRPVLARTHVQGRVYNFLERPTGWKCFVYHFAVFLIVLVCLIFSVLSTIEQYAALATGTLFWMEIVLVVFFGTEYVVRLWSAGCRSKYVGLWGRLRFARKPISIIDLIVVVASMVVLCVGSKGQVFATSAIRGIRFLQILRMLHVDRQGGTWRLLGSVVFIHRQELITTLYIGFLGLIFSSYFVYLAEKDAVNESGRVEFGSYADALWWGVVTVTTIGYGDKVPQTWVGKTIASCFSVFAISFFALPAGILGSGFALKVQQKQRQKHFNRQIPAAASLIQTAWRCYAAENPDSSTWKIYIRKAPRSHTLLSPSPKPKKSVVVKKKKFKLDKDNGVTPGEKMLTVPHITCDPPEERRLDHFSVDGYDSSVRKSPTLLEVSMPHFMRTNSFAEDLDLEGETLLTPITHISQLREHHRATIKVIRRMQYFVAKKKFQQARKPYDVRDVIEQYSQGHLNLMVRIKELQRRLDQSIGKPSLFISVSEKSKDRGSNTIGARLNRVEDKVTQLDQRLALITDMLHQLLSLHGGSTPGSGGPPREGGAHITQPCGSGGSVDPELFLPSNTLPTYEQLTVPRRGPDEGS
#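 Assay system: CHO-K1 cells stably expressing KCNQ1. Medium: assay buffer for compound exposure, DMSO matched across wells. Timing: 37 °C overnight plating, 90-min dark dye load, 20-min compound pretreatment. Signal: kinetic FluxOR fluorescence, 10 s baseline plus 110 s post-stimulus.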
# hERG rescue: shields human hERG channel from block by proarrhythmic agents; 310,000 compounds, 0.51% hits; activation (rescue from dofetilide block), less the hit threshold, % at 10 µM; CHO-hERG, FluxOR thallium flux, dofetilide IC70 present; Q12809;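 active = activation above the mean of controls blocked by dofetilide plus 5 SD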;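 also: thallium influx through hERG after potassium depolarization seen as dye fluorescence rise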
# Kir21 block: blocks the mouse Kir2.1 inward-rectifier potassium channel; P35561; HEK293-Kir2.1, FluxOR thallium flux fluorescence; active compounds read low; B-score at 10 µM; 310,000 compounds, 0.85% hits; AID 1672;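 active = fluorescence ratio B-score at or below minus 3 SD of library scores, with starting-brightness B-score within 2 SD, cut at about -4.2 in these data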;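 also: channel flux triggered by added potassium and thallium sulfate stimulus; B-score of peak minus minimum fluorescence over baseline after thallium stimulus; more negative B-score means stronger Kir2.1 block with less thallium influx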
# KCNQ1 inh: inhibitors of human KCNQ1 potassium channel. P51787. CHO-K1 KCNQ1, FluxOR thallium flux fluorescence; active compounds read high. B-score at 10 µM. 310,000 compounds, 1.3% hits;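 active = compounds whose thallium flux B-score, printed positive for inhibition, exceeds three library SD while starting fluorescence stays within three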;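 also: channel opened by potassium depolarization with thallium stimulus after 20 min compound exposure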
# KCNK3 inh: human KCNK3 channel inhibition, primary screen; CHO-KCNK3 thallium flux, FluxOR fluorescence; active compounds read low; 340,000 compounds, 0.84% hits; B-score at 10 µM; O14649; AID 602410;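 active = B-score under library mean minus 4 SD, starting fluorescence ratio at most library mean plus 5 SD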;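 also: more negative B-score means stronger inhibition of thallium flux through KCNK3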
# KCNK9 block conf: human KCNK9 inhibitor confirmation. shares compounds with KCNK9 block. HEK293 KCNK9 cells, FluxOR thallium flux fluorescence. inhibition, % at 10 µM. 4,900 compounds, 43% hits. AID 492992;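 active = thallium signal inhibited by more than 5 SD of the compound-free buffer control wells, on both duplicate plates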;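 also: 0% = assay buffer control wells without compound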
# Kir21 sel: mouse Kir2.1 off-target activity of KCNK9 modulators; shares compounds with KCNK9 block; Kir2.1 cells, FluxOR thallium flux fluorescence; inhibition, % at 10 µM; 4,900 compounds, 4% hits; AID 492993;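 active = thallium signal drop more than 5 SD beyond the mean of the no-compound control wells, seen in both duplicate plates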;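 also: signal is fluorescence rise after thallium addition divided by baseline fluorescence; plate controls were assay buffer only for no effect and full block by chlorpromazine control for full effect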
# HEK293 Tl ctr: second check of KCNK9 modulator effects in non-induced HEK293 cells; FluxOR thallium flux; inhibition, % at 10 µM; 4,900 compounds, 40% hits; shares compounds with KCNK9 block;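 active = thallium signal drop beyond 5 SD of the untreated control mean, on both duplicate plates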;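 also: plate controls were buffer only IC0 wells for no effect and SID17386958 at its maximal inhibitory level for full effect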
# An asterisk follows results filed as active; i = inactive; / = no result shown.
SMILES,KCNK9 block,KCNQ1 act,hERG rescue,Kir21 block,KCNQ1 inh,KCNK3 inh,KCNK9 block conf,Kir21 sel,HEK293 Tl ctr
CN1CCN(CCCNC(=O)c2ccc(/C=C3\Oc4ccccc4N(Cc4ccccc4F)C3=O)cc2)CC1,i,i,-20,0.04,i,i,/,/,/
Cc1cc(C)c(C#N)c(SCC(=O)c2cc(C)n(CCc3ccccc3)c2C)n1,-8.2*,i,-10,-0.42,i,i,32%*,i,34%*
Cn1nnnc1SCC(=O)Nc1ccc(C(=O)N2CCN(Cc3ccccc3F)CC2)cc1,/,/,/,/,/,i,/,/,/
Cc1ccc(C(OCC(O)CN2CCCCC2)c2ccccc2)cc1 (centres undefined),i,i,-8,-2.5,i,i,/,/,/
Cc1c(C(=O)OCC(=O)N(C)Cc2ccc(Cl)cc2)oc2ccccc12,/,/,/,/,/,i,/,/,/
CCCN(Cc1nnc(-c2cccs2)o1)C(=O)CN1C(=O)NC2(CCCCC2C)C1=O (centres undefined),/,/,/,/,/,i,/,/,/
COc1ccc(C(=O)Nc2sc3c(c2C(=O)NCc2ccco2)CCCC3)cc1OC,-12*,i,-9,-0.41,i,i,31%*,i,i
Cc1cc(C)c2sc(N(CCCN(C)C)C(=O)c3ccc(S(=O)(=O)N(C)C4CCCCC4)cc3)nc2c1,i,i,-26,0.02,i,i,i,i,i
Cc1cc2cc(CN(Cc3cccs3)C(c3nnnn3C(C)(C)C)C(C)C)c3nnnn3c2cc1C (centres undefined),-9.8*,i,-9,-0.38,i,i,59%*,i,49%*
Cc1ccsc1C(=O)N1CCN(S(=O)(=O)c2cccc(F)c2)CC1,i,i,-9,-0.74,i,i,/,/,/
O=C1C(Cl)=C(Nc2ccccc2)C(=O)c2ccccc21,i,i,-10,-0.48,i,i,/,/,/
CCc1nnc(NC(=O)c2oc3ccc(Br)cc3c2C)s1,/,/,/,/,/,i,/,/,/
Cc1cc(C)c(S(=O)(=O)N2CCCC(C(=O)NC3CCCC3)C2)c(C)c1 (centres undefined),i,i,-1,-0.31,i,i,/,/,/
Cc1ccc(C(=O)OCC(=O)N2CCC(C)CC2)cc1S(=O)(=O)N1CCCCC1,i,i,-9,-2.8,i,i,i,i,i
Cc1ccc(N2CCN(S(=O)(=O)c3ccc4c(c3)oc(=O)n4C)CC2C)cc1 (centres undefined),i,i,-11,1.2,i,i,/,/,/
Cc1nc2ccc(NC(=O)c3ccc([N+](=O)[O-])cc3)cc2s1,i,i,-4,2.2,i,i,i,i,i
CCCCCn1c(=O)c(C(=O)c2ccccc2)nc2ccccc21,-15*,i,-12,-1.1,i,i,46%*,i,30%*
Cc1ccc(S(=O)(=O)NCc2cccnc2)cc1C,i,i,-4,-1,i,i,/,/,/
COc1ccc(F)cc1C(=O)C1CCCN(Cc2cn(C)c3ccccc23)C1 (centres undefined),i,i,-10,-2.6,i,i,i,i,i
CCC1(C)CC(CCNS(=O)(=O)c2ccc(C)cc2)(c2ccc(C)cc2)CCO1 (centres undefined),i,i,-9,-1.4,i,i,/,/,/
O=C(COC(=O)c1oc2ccccc2c1CSc1ccc(Cl)cc1)NC1CCCC1,-8.1*,i,-6,0.64,10*,i,32%*,36%*,50%*
CCN(CC)S(=O)(=O)c1cc(C(=O)Nc2cc(C)on2)c(Cl)cc1Cl,i,i,-11,-0.06,i,i,/,/,/
Cc1ccc(C2CC2C(=O)NNC(=S)Nc2cccc(C)c2)cc1 (centres undefined),i,i,0,-0.33,i,i,i,i,i
CCc1cccc(C)c1NC(=O)CN1C(=O)NC(CCc2ccccc2)C1=O (centres undefined),/,/,/,/,/,i,/,/,/
COc1cccc(CSc2nnc(C(F)(F)F)n2Cc2ccc(F)cc2)c1,i,i,-10,-4,i,i,/,/,/
SMILES,KCNK9 block,KCNQ1 act,hERG rescue,Kir21 block,KCNQ1 inh,KCNK3 inh,KCNK9 block conf,Kir21 sel,HEK293 Tl ctr
Nc1c(-c2ccccc2)c(CSc2nc3ccccc3[nH]2)nn1-c1ccc(Cl)cc1,-9.3*,i,-8,-1.2,i,i,60%*,i,28%*
COc1ccc(NC2CCCN(C(=O)CCc3ccccc3F)C2)cc1 (centres undefined),i,i,-7,-1.9,i,i,i,i,i
O=C(CCSc1ccc(Cl)cc1)N1CCCCCC1,i,i,-7,-1.2,i,i,i,i,i
O=S(=O)(Nc1c(S(=O)(=O)c2ccccc2)c2nc3ccccc3nc2n1C1CCCCC1)c1ccccc1,i,i,-17,-5.1*,i,i,i,i,i
Cc1ccc(C(=O)O)cc1NC(=O)c1ccc2c(c1)C(=O)N(c1ccc([N+](=O)[O-])cc1)C2=O,i,i,0,0.43,i,i,/,/,/
Cc1c(C=C(C#N)c2ccc([N+](=O)[O-])cc2)c(=O)n(-c2ccccc2)n1C,/,/,/,/,/,i,/,/,/
CC(C)OC(=O)c1c(NS(=O)(=O)c2ccccc2)sc2c1CCCC2,i,31*,18*,-0.65,i,i,i,i,i
O=C(Cn1cnc([N+](=O)[O-])n1)c1ccccc1,i,i,-1,0.17,i,i,/,/,/
CCCCc1ccc(NC(=O)CN(C)CC(=O)Nc2ccccc2Cl)cc1,i,i,-11,-0.53,i,i,i,i,i
CCc1ccc(N(CC)C(=O)c2ccc3c(Cl)c4c(nc3c2)CCC4)cc1,i,i,-11,1.8,i,i,i,i,27%*
Cc1ccc(C(=O)NCC(=O)OCC(=O)Nc2cc(S(=O)(=O)N3CCOCC3)ccc2Cl)s1,/,/,/,/,/,i,/,/,/
CC1=CC2(C)C(C3C(C)=CC2(C)C(=O)C3(C)O)C(C)(O)C1=O (centres undefined),/,/,/,/,/,i,/,/,/
CCCN(CCC)S(=O)(=O)c1ccc(C(=O)N2CCCc3ccccc32)cc1,i,i,-14,1.2,i,i,i,i,i

# From PubChem
